Our source for the IC50 values is BindingDB's records for doi:10.1021/np1002065 (The Ohio State University, 2010).

Some results are limits rather than exact numbers.

Assay [1] deals with T1, Nuclear factor NF-kappa-B p105 subunit (Homo sapiens, UniProt P19838).
T1 sequence (P19838 whole entry): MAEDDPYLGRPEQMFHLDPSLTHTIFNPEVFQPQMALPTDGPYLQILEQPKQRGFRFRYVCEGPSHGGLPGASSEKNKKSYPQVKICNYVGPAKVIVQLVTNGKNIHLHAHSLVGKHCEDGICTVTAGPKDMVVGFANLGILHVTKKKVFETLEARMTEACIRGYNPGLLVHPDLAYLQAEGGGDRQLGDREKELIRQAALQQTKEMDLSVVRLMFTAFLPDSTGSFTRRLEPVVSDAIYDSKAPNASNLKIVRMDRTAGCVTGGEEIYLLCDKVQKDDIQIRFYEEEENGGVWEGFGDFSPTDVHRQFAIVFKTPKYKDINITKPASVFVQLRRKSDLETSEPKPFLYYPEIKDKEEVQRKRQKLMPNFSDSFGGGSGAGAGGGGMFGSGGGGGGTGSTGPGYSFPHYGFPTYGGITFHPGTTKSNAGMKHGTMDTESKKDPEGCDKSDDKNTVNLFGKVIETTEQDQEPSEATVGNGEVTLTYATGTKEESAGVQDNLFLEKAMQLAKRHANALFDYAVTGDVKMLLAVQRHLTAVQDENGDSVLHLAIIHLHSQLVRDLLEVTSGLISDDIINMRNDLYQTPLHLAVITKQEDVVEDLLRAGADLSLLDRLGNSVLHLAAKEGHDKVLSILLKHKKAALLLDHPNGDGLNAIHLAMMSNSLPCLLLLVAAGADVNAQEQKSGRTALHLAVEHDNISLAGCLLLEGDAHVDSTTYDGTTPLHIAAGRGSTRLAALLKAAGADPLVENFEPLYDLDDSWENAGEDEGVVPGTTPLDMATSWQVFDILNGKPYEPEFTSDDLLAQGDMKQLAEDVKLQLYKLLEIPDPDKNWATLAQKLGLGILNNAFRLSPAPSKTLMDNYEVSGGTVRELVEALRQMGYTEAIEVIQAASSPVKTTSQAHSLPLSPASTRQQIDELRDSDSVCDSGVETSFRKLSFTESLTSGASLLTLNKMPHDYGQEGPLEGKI
The experiment in a line: Inhibition of NFkappa p50 isolated from nuclear extract of human HeLa cells assessed as blockade of binding to biotinylated consesus sequence by chemiluminescence assay. A digest of the protocol:
(§1)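 ELISA-format transcription factor assay. HeLa nuclear extract was treated with samples, and activated p50 or p65 bound to a biotinylated consensus sequence was detected by chemiluminescence on a plate reader. IC50 reported in μM.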

A further assay addresses Transcription factor p65 (Human, UniProt Q04206). The experiment in a line: Inhibition of NFkappa p65 isolated from nuclear extract of human HeLa cells assessed as blockade of binding to biotinylated consesus sequence by chemiluminescence assay. The essentials: as §1

By IC50 is commonly meant the concentration that inhibits the measured activity by half.

Sequence of Transcription factor p65 (Q04206 whole entry): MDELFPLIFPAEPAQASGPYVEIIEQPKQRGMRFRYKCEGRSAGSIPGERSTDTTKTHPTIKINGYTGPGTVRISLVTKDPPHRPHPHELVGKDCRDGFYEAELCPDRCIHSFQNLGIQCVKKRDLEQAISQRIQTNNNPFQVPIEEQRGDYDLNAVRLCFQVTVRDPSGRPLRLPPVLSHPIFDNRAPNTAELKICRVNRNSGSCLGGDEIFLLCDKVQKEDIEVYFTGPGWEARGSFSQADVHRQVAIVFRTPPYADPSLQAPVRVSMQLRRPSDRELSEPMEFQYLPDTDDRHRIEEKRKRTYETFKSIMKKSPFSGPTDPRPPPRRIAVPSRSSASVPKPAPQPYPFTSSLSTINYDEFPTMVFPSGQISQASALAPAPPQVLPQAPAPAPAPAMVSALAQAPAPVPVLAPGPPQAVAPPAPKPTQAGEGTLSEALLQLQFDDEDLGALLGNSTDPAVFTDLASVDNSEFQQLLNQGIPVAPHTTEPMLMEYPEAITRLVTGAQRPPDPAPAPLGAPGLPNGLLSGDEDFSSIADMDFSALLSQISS

Consider `C=C(C)[C@H]1Cc2c(oc3cc(O)c(CC=C(C)C)c(=O)c-3c2O)C2=C1C(=O)C(=O)C(CC=C(C)C)C2=O` (stereo partly specified) [Artonin O], for which the IC50 (in assay [1]; at Transcription factor p65) was over 10 µM each time.

Turning to `CC1(C)C=Cc2cc3c(cc2O1)Oc1cc(O)ccc1C(=O)C3` [Artoristilbene], the IC50 (in assay [1]; at Transcription factor p65) was over 10 µM throughout.

`C=C(C)[C@H]1Cc2c(oc3c4c(cc(=O)c-3c2O)OC(C)(C)C=C4)-c2c(O)cc(O)c(O)c21` [artobiloxanthone]: the results for the IC50 (in assay [1]; at Transcription factor p65) were 3.7 µM and 2.3 µM, respectively.
